From ChEMBL document CHEMBL1138606, “The discovery of tropane derivatives as nociceptin receptor ligands for the management of cough and anxiety” (Bioorg Med Chem Lett, 2009)
Active and inactive are the calls of the source. No cut-off for these calls is given here.

Tests used:
Nociceptin receptor [1] = target: T1, Nociceptin receptor (Homo sapiens, UniProt P41146); assay: Displacement of [125I][Tyr14]nociceptin from human cloned NOP receptor expressed in CHO cells; format: cell-based
Mu-type opioid receptor [2] = target: T2, Mu-type opioid receptor (Homo sapiens, UniProt P35372); assay: Displacement of [3H]diprenorphine from human mu opioid receptor expressed in CHO cells; format: cell-based
T2 sequence (P35372 whole entry): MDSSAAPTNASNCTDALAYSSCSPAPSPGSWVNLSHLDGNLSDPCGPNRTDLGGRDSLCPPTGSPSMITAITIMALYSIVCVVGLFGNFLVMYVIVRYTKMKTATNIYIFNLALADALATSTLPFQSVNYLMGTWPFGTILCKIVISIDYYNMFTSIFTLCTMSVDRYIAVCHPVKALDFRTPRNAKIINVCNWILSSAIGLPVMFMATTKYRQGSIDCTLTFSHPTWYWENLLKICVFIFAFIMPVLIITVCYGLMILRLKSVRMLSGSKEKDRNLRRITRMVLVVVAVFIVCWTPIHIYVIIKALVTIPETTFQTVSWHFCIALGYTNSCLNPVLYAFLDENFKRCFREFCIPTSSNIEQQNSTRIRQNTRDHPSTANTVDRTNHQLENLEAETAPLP

Nociceptin receptor [3] = target: T1, Nociceptin receptor; assay: Agonist activity at human NOP assessed as stimulation of GDP-induced [35S]GTPgammaS binding; format: functional
How it was run: (§1)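 Functional agonism measured as enhancement of [35S]GTPγS binding in the presence of GDP, using membranes from cells transfected with the receptor. Values are means of 2–3 experiments.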

Mu-type opioid receptor [4] = target: T2, Mu-type opioid receptor; assay: Agonist activity at human mu opioid assessed as stimulation of GDP-induced [35S]GTPgammaS binding; format: functional; how it was run: as §1
[5] = target: Kappa-type opioid receptor (Homo sapiens, UniProt P41145); assay: Displacement of [3H]diprenorphine from human kappa opioid receptor expressed in CHO cells; format: cell-based
Sequence of Kappa-type opioid receptor (P41145 whole entry): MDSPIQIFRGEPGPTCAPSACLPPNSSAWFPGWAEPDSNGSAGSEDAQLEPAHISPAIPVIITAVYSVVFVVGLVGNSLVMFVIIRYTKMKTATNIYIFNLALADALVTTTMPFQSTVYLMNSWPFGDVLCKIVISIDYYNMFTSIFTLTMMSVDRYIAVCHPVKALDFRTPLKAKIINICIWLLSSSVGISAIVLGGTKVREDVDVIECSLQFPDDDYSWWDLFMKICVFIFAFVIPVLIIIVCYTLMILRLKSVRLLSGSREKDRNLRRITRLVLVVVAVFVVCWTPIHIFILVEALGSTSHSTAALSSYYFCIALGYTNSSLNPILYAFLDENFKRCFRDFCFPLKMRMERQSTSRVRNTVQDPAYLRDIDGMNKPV

[6] = target: Delta-type opioid receptor (Homo sapiens, UniProt P41143); assay: Displacement of [3H]diprenorphine from human delta opioid receptor expressed in CHO cells; format: cell-based
Sequence of Delta-type opioid receptor (P41143 whole entry): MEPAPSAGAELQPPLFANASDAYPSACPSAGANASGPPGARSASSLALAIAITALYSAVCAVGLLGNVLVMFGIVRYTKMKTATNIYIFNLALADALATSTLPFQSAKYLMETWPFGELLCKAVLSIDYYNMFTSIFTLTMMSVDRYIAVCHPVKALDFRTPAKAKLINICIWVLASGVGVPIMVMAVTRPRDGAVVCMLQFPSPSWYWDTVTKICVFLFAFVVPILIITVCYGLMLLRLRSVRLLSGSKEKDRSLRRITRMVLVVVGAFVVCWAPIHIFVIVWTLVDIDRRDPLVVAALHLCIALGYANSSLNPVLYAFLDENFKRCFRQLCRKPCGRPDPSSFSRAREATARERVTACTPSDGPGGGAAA

Cavia porcellus [7] = assay: Antitussive activity against capsaicin-induced cough in po dosed Hartley guinea pig model after 2 hrs; format: functional
Rattus norvegicus [8] = assay: Anxiolytic activity in po dosed CD rats assessed as suppression of conditioned paw licking administered twice per day for 14 days measured after 2 hrs of last dose; format: functional
Cavia porcellus [9] = species on record: Cavia porcellus; assay: Anxiolytic activity in Dunkin-Hartley guinea pig pup assessed as reduction in number of vocalization produced due to separation measured after 2 hrs; format: functional
[10] = target: T3, Nuclear receptor subfamily 1 group I member 2 (Homo sapiens, UniProt O75469); assay: Activity at human PXR assessed as induction of CYP3A4 activity in human hepatocytes at 1 uM relative to rifampicin; format: cell-based, Hepatocyte
T3 sequence (O75469 whole entry): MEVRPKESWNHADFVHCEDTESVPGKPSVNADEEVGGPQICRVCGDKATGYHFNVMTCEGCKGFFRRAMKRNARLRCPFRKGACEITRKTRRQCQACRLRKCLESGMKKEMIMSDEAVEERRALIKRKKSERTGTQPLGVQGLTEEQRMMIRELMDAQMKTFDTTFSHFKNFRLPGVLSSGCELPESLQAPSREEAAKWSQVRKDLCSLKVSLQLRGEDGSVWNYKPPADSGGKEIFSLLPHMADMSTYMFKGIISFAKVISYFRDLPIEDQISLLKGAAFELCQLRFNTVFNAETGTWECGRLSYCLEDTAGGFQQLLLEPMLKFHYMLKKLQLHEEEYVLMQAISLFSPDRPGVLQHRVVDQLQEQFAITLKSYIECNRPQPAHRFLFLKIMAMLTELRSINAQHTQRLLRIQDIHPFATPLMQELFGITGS

[11] = AUC (0 to 24 hrs) in rat at 3 mg/kg, po; format: ADME, organism-based; parameters: time < 24 hr, dose 3 mg/kg, route oral; settings: plasma
[12] = Cmax in rat at 3 mg/kg, po; format: ADME, organism-based; parameters: dose 3 mg/kg, route oral; settings: in vivo
[13] = Half life in rat at 3 mg/kg, po; format: ADME, organism-based; parameters: dose 3 mg/kg, route oral; settings: in vivo
[14] = Oral bioavailability in rat at 3 mg/kg; format: ADME, organism-based; settings: in vivo
[15] = Clearance in rat at 3 mg/kg, po; format: ADME, organism-based; parameters: dose 3 mg/kg, route oral; settings: in vivo
Rattus norvegicus [16] = assay: Volume of distribution at steady state in rat at 3 mg/kg, po; format: ADME, organism-based; parameters: dose 3 mg/kg, route oral; settings: in vivo
Mu-type opioid receptor [17] = target: T2, Mu-type opioid receptor; assay: Binding affinity to human mu opioid assessed as stimulation of GDP-induced [35S]GTPgammaS binding at 10 uM; format: functional
How it was run: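 Agonist function read as enhancement of [35S]GTPγS binding to receptor-expressing membranes in the presence of GDP. Percent stimulation is given at 10 µM test compound. Values are means of at least 2–3 experiments.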

Nociceptin receptor [18] = target: T1, Nociceptin receptor; assay: Agonist activity at human NOP assessed as stimulation of GDP-induced [35S]GTPgammaS binding at 10 uM; format: functional
How it was run: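 Functional agonism measured as enhancement of [35S]GTPγS binding in the presence of GDP, using membranes from cells transfected with the receptor. […] Values are means of 2–3 experiments.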

T1 sequence (P41146 whole entry): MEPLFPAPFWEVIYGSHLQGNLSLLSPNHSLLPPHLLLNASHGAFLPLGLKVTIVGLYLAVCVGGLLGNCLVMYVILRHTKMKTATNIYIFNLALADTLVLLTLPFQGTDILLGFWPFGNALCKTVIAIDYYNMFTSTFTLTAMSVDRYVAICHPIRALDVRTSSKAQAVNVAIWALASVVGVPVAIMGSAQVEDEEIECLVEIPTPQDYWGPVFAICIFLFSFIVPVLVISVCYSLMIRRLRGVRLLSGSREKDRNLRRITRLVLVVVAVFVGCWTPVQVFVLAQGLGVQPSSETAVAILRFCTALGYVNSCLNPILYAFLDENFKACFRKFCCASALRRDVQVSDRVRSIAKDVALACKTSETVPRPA

SMILES	Ki (Nociceptin receptor [1]) [nM]	Ki (Mu-type opioid receptor [2]) [nM]	EC50 (Nociceptin receptor [3]) [nM]	also measured
NC(=O)C1(c2ccc(F)cc2)CC2CCC(C1)N2C(c1ccccc1Cl)c1ccccc1Cl (centres undefined)	16	126	14	EC50 (Mu-type opioid receptor [4]): 947 nM; Ki [5]: 752 nM; Ki [6]: 1040 nM; ED50 (Cavia porcellus [7]): 0.03 mg/kg; ED50 (Rattus norvegicus [8]): 2.7 mg/kg; ED50 (Cavia porcellus [9]): 0.2 mg/kg; Ratio [10]: 0.27; AUC(0-t) at 24 h [11]: 1.27 µM·h; Cmax [12]: 250 nM; half-life [13]: 1.8 h; bioavailability [14]: 45%; CL/F [15]: 33 mL/min/kg; Vdss (Rattus norvegicus [16]): 1.8 L/kg
NC(=O)C1(c2ccc(Br)cc2)CC2CCC(C1)N2C(c1ccccc1Cl)c1ccccc1Cl (centres undefined)	40	–	–	Ratio [10]: 0.05
CCNC(=O)C1(c2ccccc2)CC2CCC(C1)N2C(c1ccccc1Cl)c1ccccc1Cl (centres undefined)	7	215	–	Ratio [10]: 1.49
OC1(c2cccnn2)CC2CCC(C1)N2C(c1ccccc1Cl)c1ccccc1Cl (stereo in doubt; 11c)	10	470	–	–
O=C(NC1(c2ccccc2)CC2CCC(C1)N2C(c1ccccc1Cl)c1ccccc1Cl)C1CC1 (centres undefined)	11	996	35	Activity (Mu-type opioid receptor [17]): 25%
COCCNC(=O)C1(c2ccccc2)CC2CCC(C1)N2C(c1ccccc1Cl)c1ccccc1Cl (centres undefined)	8.2	60	–	Ratio [10]: 2.35
Clc1ccccc1C(c1ccccc1Cl)N1C2CCC1CC(c1ccccc1)(c1nc[nH]n1)C2 (centres undefined)	5.3	100	–	–
Cc1ccnc(C2(O)CC3CCC(C2)N3C(c2ccccc2Cl)c2ccc(C)cc2Cl)c1 (centres undefined)	7.3	708	–	–
Cc1ccc(C(c2ccccc2Cl)N2C3CCC2CC(O)(CCCO)C3)c(Cl)c1 (centres undefined)	7.4	306	–	–
N#CC1(c2ccccc2)CC2CCC(C1)N2C(c1ccccc1Cl)c1ccccc1Cl (centres undefined)	100	–	–	–
OC1(c2cccnc2)C2CCC1CN(C(c1ccccc1Cl)c1ccccc1Cl)C2 (centres undefined)	908	7260	–	–
O/N=C/C1(c2ccccc2)CC2CCC(C1)N2C(c1ccccc1Cl)c1ccccc1Cl (centres undefined)	20	601	107	Activity (Mu-type opioid receptor [17]): 29%
OC1(c2cccnc2)CC2CCC(C1)N2C(c1ccccc1Cl)c1ccccc1Cl (centres undefined)	3	42	–	–
Cc1ccnc(C2(O)C3CCC2CN(C(c2ccccc2Cl)c2ccccc2Cl)C3)c1 (centres undefined)	385	3590	–	–
NC(=O)c1ccc(C2(C(N)=O)CC3CCC(C2)N3C(c2ccccc2Cl)c2ccccc2Cl)cc1 (centres undefined)	678	–	–	Ratio [10]: 0.05
Cc1ccc(C(c2ccccc2Cl)N2C3CCC2CC(O)(c2cccc(F)c2)C3)c(Cl)c1 (centres undefined)	2.7	57	16	EC50 (Mu-type opioid receptor [4]): 894 nM
Cc1ccc(C(c2ccccc2Cl)N2C3CCC2CC(O)(C2CCCC2)C3)c(Cl)c1 (centres undefined)	1.9	104	16	EC50 (Mu-type opioid receptor [4]): 709 nM
Cc1ccc(C(c2ccccc2Cl)N2C3CCC2CC(O)(C2CCNC2=O)C3)c(Cl)c1 (centres undefined)	3.6	781	48	Activity (Mu-type opioid receptor [17]): 60%
COc1ccc(C2(C(N)=O)CC3CCC(C2)N3C(c2ccccc2Cl)c2ccccc2Cl)cc1 (centres undefined)	22	59	–	Ratio [10]: 0.06
OC1(c2ccccc2)CC2CCC(C1)N2C(c1ccccc1)c1ccccc1 (centres undefined)	–	94	–	Activity (Cavia porcellus [7]): inactive
OCC1(c2ccccc2)CC2CCC(C1)N2C(c1ccccc1Cl)c1ccccc1Cl (centres undefined)	6	627	136	EC50 (Mu-type opioid receptor [4]): 2140 nM
OC1(c2ccccc2)CC2CCCC(C1)N2C(c1ccccc1)c1ccccc1 (centres undefined)	7.5	514	–	Activity (Nociceptin receptor [18]): 101%
OC1(c2cccnn2)CC2CCC(C1)N2C(c1ccccc1Cl)c1ccccc1Cl (stereo in doubt; 12c)	3760	–	–	–
